Experimental data taken from ChEMBL document CHEMBL4689842, “EUbOPEN Chemogenomics Library wave 1” (2021).

Experiments:
Format in all cases: toxicity, cell-based
[1] = system: HEK-293T; test: Incucyte cell viability with HEK293T; settings: human, 10 µM, compound concentration 10 uM; also: filed as whole numbers so only -1 and 0 and 1 occur
[2] = system: U2OS; test: Incucyte cell viability with U2OS; settings: human, 10 µM, compound concentration 10 uM; also: filed as whole numbers so only -1 and 0 and 1 occur
[3] = system: Fibroblast; test: Multiplex assay against human fibroblast
Method in brief: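 Compound was added to live cells that had been stained at seeding with Hoechst33342, BioTracker Green Microtubule Cytoskeleton Dye, MitoTracker Red and Annexin V Alexa Fluor 680, and imaging followed on a CQ1 microscope at 37°C and 5% CO2. CellPathfinder machine-learning gating divided cells into Hoechst high-intensity objects or normal cells, normal cells into healthy, pyknosed or fragmented nuclei, and pyknosed cells into mitotic or apoptotic. Tubulin, mitochondrial-mass and membrane-permeability phenotypes are per cents of healthy-nucleus cells.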

[4] = 6 h, replicate number 1, timepoint 6 hours
[5] = 12 h, replicate number 1, timepoint 12 hours
[6] = 18 h, replicate number 1, timepoint 18 hours
[7] = 24 h, replicate number 1, timepoint 24 hours
[8] = 12 h, 1 µM, compound concentration 1 uM, replicate 1
[9] = 12 h, 1 µM, compound concentration 1 uM, replicate 2
[10] = 12 h, 10 µM, compound concentration 10 uM, replicate 1
[11] = 12 h, 10 µM, compound concentration 10 uM, replicate 2
[12] = 24 h, 1 µM, compound concentration 1 uM, replicate 1
[13] = 24 h, 1 µM, compound concentration 1 uM, replicate 2
[14] = 24 h, 10 µM, compound concentration 10 uM, replicate 1
[15] = 24 h, 10 µM, compound concentration 10 uM, replicate 2
[16] = 48 h, 1 µM, compound concentration 1 uM, replicate 1
[17] = 48 h, 1 µM, compound concentration 1 uM, replicate 2
[18] = 48 h, 10 µM, compound concentration 10 uM, replicate 1
[19] = 48 h, 10 µM, compound concentration 10 uM, replicate 2

`CCCc1cc(C)[nH]c(=O)c1CNC(=O)c1cc(-c2ccc(N3CCN(C(C)C)CC3)nc2)cc2c1cnn2C(C)C` was tested, and the “Growth Rate” value [1, 4] was 0, the “Growth Rate” value [1, 5] was 0 and the “Growth Rate” value [1, 6] was 0. The “Growth Rate” value [1, 7] was 0, the “Growth Rate” value ([2]; 0 h, replicate number 2, timepoint 0 hours) was 0 and the “Growth Rate” value [2, 4] was 1. For the same compound, the “Growth Rate” value [2, 5] was 1, the “Growth Rate” value [2, 6] was 0 and the “Growth Rate” value [2, 7] was 0. For the same compound, the “Growth Rate” value ([2]; 24 h, replicate number 2, timepoint 24 hours) was 1, the “Population Apoptotic (%)” value [3, 8] was 73% and the “Population Fragmented Nuclei (%)” value [3, 8] was 26%. The “Population Healthy Nuclei (%)” value [3, 8] was 41%, the “Population Hoechst High Intensity Objects (%)” value [3, 8] was 22% and the “Population Membrane Permeable-Phenotype (%)” value [3, 8] was 4%. For the same compound, the “Population Mitochondria Different-Phenotype (%)” value [3, 8] was 32%, the “Population Mitotic Cells (%)” value [3, 8] was 26% and the “Population Normal (%)” value [3, 8] was 77%. For the same compound, the “Population Pyknosed Nuclei (%)” value [3, 8] was 31%, the “Population Tubulin-Different-Phenotype (%)” value [3, 8] was 52% and the “Total Cell Count” value [3, 8] was 77. The “Population Apoptotic (%)” value [3, 9] was 20%, the “Population Fragmented Nuclei (%)” value [3, 9] was 19% and the “Population Healthy Nuclei (%)” value [3, 9] was 70%. For the same compound, the “Population Hoechst High Intensity Objects (%)” value [3, 9] was 10%, the “Population Membrane Permeable-Phenotype (%)” value [3, 9] was 8% and the “Population Mitochondria Different-Phenotype (%)” value [3, 9] was 91%. The “Population Mitotic Cells (%)” value [3, 9] was 80%, the “Population Normal (%)” value [3, 9] was 89% and the “Population Pyknosed Nuclei (%)” value [3, 9] was 9%. For the same compound, the “Population Tubulin-Different-Phenotype (%)” value [3, 9] was 94%, the “Total Cell Count” value [3, 9] was 56 and the “Population Apoptotic (%)” value [3, 10] was 48%. For the same compound, the “Population Fragmented Nuclei (%)” value [3, 10] was 24%, the “Population Healthy Nuclei (%)” value [3, 10] was 32% and the “Population Hoechst High Intensity Objects (%)” value [3, 10] was 29%. The “Population Membrane Permeable-Phenotype (%)” value [3, 10] was 6%, the “Population Mitochondria Different-Phenotype (%)” value [3, 10] was 21% and the “Population Mitotic Cells (%)” value [3, 10] was 51%. The “Population Normal (%)” value [3, 10] was 70%, the “Population Pyknosed Nuclei (%)” value [3, 10] was 42% and the “Population Tubulin-Different-Phenotype (%)” value [3, 10] was 69%. For the same compound, the “Total Cell Count” value [3, 10] was 143, the “Population Apoptotic (%)” value [3, 11] was 85% and the “Population Fragmented Nuclei (%)” value [3, 11] was 13%. For the same compound, the “Population Healthy Nuclei (%)” value [3, 11] was 47%, the “Population Hoechst High Intensity Objects (%)” value [3, 11] was 5% and the “Population Membrane Permeable-Phenotype (%)” value [3, 11] was 79%. For the same compound, the “Population Mitochondria Different-Phenotype (%)” value [3, 11] was 100%, the “Population Mitotic Cells (%)” value [3, 11] was 14% and the “Population Normal (%)” value [3, 11] was 94%. For the same compound, the “Population Pyknosed Nuclei (%)” value [3, 11] was 38%, the “Population Tubulin-Different-Phenotype (%)” value [3, 11] was 100% and the “Total Cell Count” value [3, 11] was 57. The “Population Apoptotic (%)” value [3, 12] was 31%, the “Population Fragmented Nuclei (%)” value [3, 12] was 30% and the “Population Healthy Nuclei (%)” value [3, 12] was 47%. The “Population Hoechst High Intensity Objects (%)” value [3, 12] was 16%, the “Population Membrane Permeable-Phenotype (%)” value [3, 12] was 11% and the “Population Mitochondria Different-Phenotype (%)” value [3, 12] was 20%. For the same compound, the “Population Mitotic Cells (%)” value [3, 12] was 68%, the “Population Normal (%)” value [3, 12] was 83% and the “Population Pyknosed Nuclei (%)” value [3, 12] was 22%. For the same compound, the “Population Tubulin-Different-Phenotype (%)” value [3, 12] was 85%, the “Total Cell Count” value [3, 12] was 86 and the “Population Apoptotic (%)” value [3, 13] was 33%. For the same compound, the “Population Fragmented Nuclei (%)” value [3, 13] was 20%, the “Population Healthy Nuclei (%)” value [3, 13] was 51% and the “Population Hoechst High Intensity Objects (%)” value [3, 13] was 10%. For the same compound, the “Population Membrane Permeable-Phenotype (%)” value [3, 13] was 10%, the “Population Mitochondria Different-Phenotype (%)” value [3, 13] was 78% and the “Population Mitotic Cells (%)” value [3, 13] was 66%. For the same compound, the “Population Normal (%)” value [3, 13] was 90%, the “Population Pyknosed Nuclei (%)” value [3, 13] was 27% and the “Population Tubulin-Different-Phenotype (%)” value [3, 13] was 82%. For the same compound, the “Total Cell Count” value [3, 13] was 53, the “Population Apoptotic (%)” value [3, 14] was 46% and the “Population Fragmented Nuclei (%)” value [3, 14] was 21%. For the same compound, the “Population Healthy Nuclei (%)” value [3, 14] was 43%, the “Population Hoechst High Intensity Objects (%)” value [3, 14] was 25% and the “Population Membrane Permeable-Phenotype (%)” value [3, 14] was 4%. For the same compound, the “Population Mitochondria Different-Phenotype (%)” value [3, 14] was 37%, the “Population Mitotic Cells (%)” value [3, 14] was 53% and the “Population Normal (%)” value [3, 14] was 74%. For the same compound, the “Population Pyknosed Nuclei (%)” value [3, 14] was 35%, the “Population Tubulin-Different-Phenotype (%)” value [3, 14] was 59% and the “Total Cell Count” value [3, 14] was 199. The “Population Apoptotic (%)” value [3, 15] was 91%, the “Population Fragmented Nuclei (%)” value [3, 15] was 8% and the “Population Healthy Nuclei (%)” value [3, 15] was 48%. For the same compound, the “Population Hoechst High Intensity Objects (%)” value [3, 15] was 9%, the “Population Membrane Permeable-Phenotype (%)” value [3, 15] was 85% and the “Population Mitochondria Different-Phenotype (%)” value [3, 15] was 100%. The “Population Mitotic Cells (%)” value [3, 15] was 8%, the “Population Normal (%)” value [3, 15] was 90% and the “Population Pyknosed Nuclei (%)” value [3, 15] was 42%. The “Population Tubulin-Different-Phenotype (%)” value [3, 15] was 100%, the “Total Cell Count” value [3, 15] was 60 and the “Population Apoptotic (%)” value [3, 16] was 66%. For the same compound, the “Population Healthy Nuclei (%)” value [3, 16] was 50%, the “Population Hoechst High Intensity Objects (%)” value [3, 16] was 20% and the “Population Membrane Permeable-Phenotype (%)” value [3, 16] was 7%. For the same compound, the “Population Mitochondria Different-Phenotype (%)” value [3, 16] was 23%, the “Population Mitotic Cells (%)” value [3, 16] was 33% and the “Population Normal (%)” value [3, 16] was 79%. For the same compound, the “Population Pyknosed Nuclei (%)” value [3, 16] was 15%, the “Population Tubulin-Different-Phenotype (%)” value [3, 16] was 63% and the “Total Cell Count” value [3, 16] was 96. For the same compound, the “Population Apoptotic (%)” value [3, 17] was 50%, the “Population Fragmented Nuclei (%)” value [3, 17] was 34% and the “Population Healthy Nuclei (%)” value [3, 17] was 63%. The “Population Hoechst High Intensity Objects (%)” value [3, 17] was 10%, the “Population Membrane Permeable-Phenotype (%)” value [3, 17] was 8% and the “Population Mitochondria Different-Phenotype (%)” value [3, 17] was 10%. For the same compound, the “Population Mitotic Cells (%)” value [3, 17] was 50%, the “Population Normal (%)” value [3, 17] was 90% and the “Population Pyknosed Nuclei (%)” value [3, 17] was 1%. For the same compound, the “Population Tubulin-Different-Phenotype (%)” value [3, 17] was 73%, the “Total Cell Count” value [3, 17] was 120 and the “Population Apoptotic (%)” value [3, 18] was 77%. For the same compound, the “Population Fragmented Nuclei (%)” value [3, 18] was 34%, the “Population Healthy Nuclei (%)” value [3, 18] was 25% and the “Population Hoechst High Intensity Objects (%)” value [3, 18] was 38%. For the same compound, the “Population Membrane Permeable-Phenotype (%)” value [3, 18] was 5%, the “Population Mitochondria Different-Phenotype (%)” value [3, 18] was 63% and the “Population Mitotic Cells (%)” value [3, 18] was 22%. For the same compound, the “Population Normal (%)” value [3, 18] was 61%, the “Population Pyknosed Nuclei (%)” value [3, 18] was 40% and the “Population Tubulin-Different-Phenotype (%)” value [3, 18] was 68%. The “Total Cell Count” value [3, 18] was 124, the “Population Apoptotic (%)” value [3, 19] was 48% and the “Population Fragmented Nuclei (%)” value [3, 19] was 22%. For the same compound, the “Population Healthy Nuclei (%)” value [3, 19] was 41%, the “Population Hoechst High Intensity Objects (%)” value [3, 19] was 54% and the “Population Membrane Permeable-Phenotype (%)” value [3, 19] was 0%. For the same compound, the “Population Mitochondria Different-Phenotype (%)” value [3, 19] was 42%, the “Population Mitotic Cells (%)” value [3, 19] was 51% and the “Population Normal (%)” value [3, 19] was 45%. The “Population Pyknosed Nuclei (%)” value [3, 19] was 35%, the “Population Tubulin-Different-Phenotype (%)” value [3, 19] was 63% and the “Total Cell Count” value [3, 19] was 202.
